Source: PubChem BioAssay
The source made the active and inactive calls.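 How the source made its calls: active means mean duplicate activation above the buffer control mean plus 5 SD of those controls; inactive means the rest.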

molecular target: Potassium voltage-gated channel subfamily E member 1 (Homo sapiens) + Potassium voltage-gated channel subfamily KQT member 1 (Homo sapiens) (UniProt P15382+P51787); assay: KCNQ1-E1 channel activation – thallium flux, CHO-K1 KCNQ1/E1 cells, selectivity assay for KCNQ1 potentiator project, confirmation (AID 493186); conditions: FluxOR thallium flux, at 10 µM
Summary of the method: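 system = KCNQ1/E1-expressing stable CHO-K1 cell line | doses = single compound concentration per well | times = dye 90 min, compound 20 min, room temperature | measured by = FluxOR Tl+ flux fluorescence, kinetic read | evaluation = fluorescence rise relative to baseline, as percent of R-L3 response above buffer | controls = buffer and R-L3 | replicates = duplicate wells per compound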

Sequence of Potassium voltage-gated channel subfamily E member 1 (Homo sapiens) + Potassium voltage-gated channel subfamily KQT member 1 (Homo sapiens) (P51787 whole entry, looked up): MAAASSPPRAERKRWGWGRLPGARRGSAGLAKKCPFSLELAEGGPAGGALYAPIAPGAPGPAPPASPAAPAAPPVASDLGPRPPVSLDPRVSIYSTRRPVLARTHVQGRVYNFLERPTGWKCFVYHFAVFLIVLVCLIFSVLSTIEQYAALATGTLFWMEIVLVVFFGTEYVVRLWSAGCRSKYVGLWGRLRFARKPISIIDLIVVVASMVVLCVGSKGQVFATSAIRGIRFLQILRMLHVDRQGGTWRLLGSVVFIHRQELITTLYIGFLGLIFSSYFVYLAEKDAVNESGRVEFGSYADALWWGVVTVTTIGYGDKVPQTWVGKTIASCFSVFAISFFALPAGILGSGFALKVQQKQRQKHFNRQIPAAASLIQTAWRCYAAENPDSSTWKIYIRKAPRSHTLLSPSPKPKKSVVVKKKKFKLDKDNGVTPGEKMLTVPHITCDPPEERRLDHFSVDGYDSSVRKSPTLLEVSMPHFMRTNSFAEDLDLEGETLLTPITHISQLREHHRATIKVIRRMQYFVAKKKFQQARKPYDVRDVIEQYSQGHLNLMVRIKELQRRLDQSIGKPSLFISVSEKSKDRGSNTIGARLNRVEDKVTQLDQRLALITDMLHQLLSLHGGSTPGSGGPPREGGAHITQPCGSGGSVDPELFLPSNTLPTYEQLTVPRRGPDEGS

outcome, inactive:
CCN(Cc1ccccc1)C1CCN(Cc2ccccc2)CC1, Cc1ccc(/C(O)=C/C(=O)C(=O)NNC(=O)C(O)(c2ccccc2)c2ccccc2)cc1, S=c1[nH]nc(COc2ccccc2)n1/N=C/c1ccc(Cl)cc1Cl, O=C(NC(=S)Nc1ccc(Cl)cn1)c1cccs1, CSc1nc(SCC(=O)O)c2sc3nc(-c4ccccc4)c4c(c3c2n1)CCC4, O=C(NC(=S)Nc1ccc(CN2CCOCC2)cc1)c1ccc(-c2cccc(Cl)c2)o1, Cn1c(SCC(=O)NC2CC2)nnc1-c1cccs1, CCCOc1ccccc1NS(=O)(=O)c1ccc2[nH]c(=O)[nH]c2c1, O=C(NNc1cc(N2CCOCC2)nc(N2CCOCC2)n1)C12CC3CC(CC(C3)C1)C2, CCOc1cccc(/C=N/NC(=O)C2CCCC2)c1O, COc1ccc(C(=O)NNC(=O)C(=O)NCc2ccccc2)cc1, CCCCNC(=O)CCc1c(C)nc2c(c(C)nn2-c2ccccc2)c1C, Cn1c(=O)cc(NCc2ccccc2)[nH]c1=O, S=c1[nH]cnc2scc(-c3ccc(Br)cc3)c12, COC(=O)C1=C(C)N(c2ccc(F)c(Cl)c2)C(=O)C1, COc1cccc(NC(=S)NC(=O)c2c(Cl)c(C)nn2C)c1, CCN(CC)S(=O)(=O)c1ccc(NC(=O)c2cccnc2Cl)c(NC(=O)c2cccnc2Cl)c1, CCOC(=O)c1c(C)cccc1OCC(N)=O, COCCOC(=O)/C(=C/c1ccc(OC(=O)c2ccccc2)cc1)C(C)=O, Cc1cccc(C(=O)NC(=S)NNC(=O)COc2c(C)cccc2C)c1, COc1ccc(C(=O)/C=C/C(=O)N(CC(=O)NC2CCCCC2)Cc2ccccc2)c(O)c1
